# Experimental data pooled from the literature.
# Protocols differ between the studies behind these lines.
# Target: Interleukin-1 receptor-associated kinase 4 (IRAK4, Homo sapiens, UniProt Q9NWZ3)
# One construct used (Q9NWZ3 1-460): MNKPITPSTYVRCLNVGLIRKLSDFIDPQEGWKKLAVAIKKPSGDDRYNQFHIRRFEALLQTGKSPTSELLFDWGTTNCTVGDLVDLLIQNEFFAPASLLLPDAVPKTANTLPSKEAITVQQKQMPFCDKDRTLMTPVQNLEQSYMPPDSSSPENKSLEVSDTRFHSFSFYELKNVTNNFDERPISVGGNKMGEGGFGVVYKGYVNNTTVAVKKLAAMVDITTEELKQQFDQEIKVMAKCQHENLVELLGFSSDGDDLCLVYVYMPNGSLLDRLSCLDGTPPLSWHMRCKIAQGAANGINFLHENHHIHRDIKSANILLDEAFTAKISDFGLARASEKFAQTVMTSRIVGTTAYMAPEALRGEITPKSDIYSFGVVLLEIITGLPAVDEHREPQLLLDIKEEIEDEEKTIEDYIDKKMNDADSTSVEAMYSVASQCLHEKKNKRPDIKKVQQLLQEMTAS
Structure (SMILES),read-out,mode,method,tested at,measurement,value
Nc1ncc(-c2nc(N3CCOCC3)nc(N3CCOCC3)n2)c(C(F)F)n1,binding,,competition with immobilised ligand,10 µM,remaining binding,72%
Cn1cc(-c2cccc(N3CCc4c(sc5c4CC(C)(C)C5)C3=O)c2CO)cc(Nc2ccncn2)c1=O,enzyme activity,inhibitor,,1 µM,inhibition,6%
CC(C)(C)c1cc(C=C(C#N)C#N)cc(Br)c1O,enzyme activity,inhibitor,,0.5 µM,remaining activity,182%
N#CC1(c2ccccn2)CCN(Cc2cc(C(=O)O)c(=O)n3ccccc23)CC1,cell-free assay,,competition with immobilised ligand,1 µM,remaining binding,83%
Cc1nn(C)cc1-c1nc2c(N3CCN(Cc4ccc(Cl)cc4)CC3)c(Cl)cnc2[nH]1,binding,,competition with immobilised ligand,1 µM,remaining binding,74%
O=c1[nH]c2ccccc2n1C1CCN(Cc2ccc(-c3[nH]c4cc5ncnc5cc4nc3-c3ccccc3)cc2)CC1,cell-free assay,,,0.5 µM,remaining signal,201%
Cn1cncc1[C@@](O)(COc1ccc(C#N)cc1-c1ccc(OC(F)(F)F)cc1)c1ccc(C#N)cc1,cell-free assay,,competition with immobilised ligand,1 µM,remaining binding,80%
C#Cc1n[nH]c2c(-c3cn([C@@H](C)c4ccccn4)c(=O)[nH]c3=O)cc(F)cc12,enzyme activity,inhibitor,,0.1 µM,inhibition,14.7%
COc1ncccc1-c1cnn2ccc(N3CCN(C(=O)OC(C)C)CC3)nc12,binding,,competition with immobilised ligand,1 µM,remaining binding,100%
C#Cc1n[nH]c2c(-c3cn([C@@H](C)c4ccccc4)c(=O)[nH]c3=O)cc(F)cc12,enzyme activity,inhibitor,,0.1 µM,inhibition,11.7%
Cn1cc(-c2cc(F)cc(N3CCn4c(cc5c4CCCC5)C3=O)c2CO)cc(Nc2ccc(N3CCN(C4COC4)CC3)cn2)c1=O,enzyme activity,inhibitor,,0.1 µM,inhibition,8%
COc1cc(Nc2ncc(F)c(Nc3ccc4c(n3)NC(=O)C(C)(C)O4)n2)cc(OC)c1OC,binding,,,10 µM,inhibition,96%
